# Published values of several laboratories.
# Protocols differ between the studies behind these lines.
# Effect on: enzyme activity
# ABL1: Tyrosine-protein kinase ABL1 (ABL1, Homo sapiens, UniProt P00519)
# ABL1 Q252H: Tyrosine-protein kinase ABL1 (ABL1, Homo sapiens, UniProt P00519, Q252H)
SMILES,target,mode,technique,concentration,remaining activity [%]
Cc1[nH]c(/C=C2\C(=O)Nc3ccc(F)cc32)c(C)c1C(=O)N[C@H]1CCN(C(=O)N(C)C)C1,ABL1,inhibitor,,0.1 µM,104
CCCOc1ccc(OC)c(F)c1C(=O)c1ccc(C(=O)N[C@@H]2CNC[C@H]2NC(=O)c2ccc3[nH]ncc3c2)cc1,ABL1 Q252H,inhibitor,,10 µM,76
O=C(Nc1cnn(-c2csc(C(=O)NC3COC3)c2)c1)Nc1ccccc1Cl,ABL1,inhibitor,,5 µM,83.4
CC(C)(O)[C@H]1CC[C@H](Nc2ccc3ncc(-c4cccc(C(F)(F)F)c4)n3n2)CC1,ABL1,inhibitor,,1 µM,69.8
CC(C)(C)c1nc(-c2cccc(NS(=O)(=O)c3c(F)cccc3F)c2F)c(-c2ccnc(N)n2)s1,ABL1,inhibitor,radiometric,1 µM,94
Cc1ccc(NC(=O)c2ccc(C)c(C(F)(F)F)c2)cc1C#Cc1nn(C2CCC(O)CC2)c2ncnc(N)c12 (centres unmarked),"Tyrosine-protein kinase ABL1 (ABL1, Homo sapiens, UniProt P00519, M351T)",,,10 µM,0
Cc1cnc(NC2CCOCC2)nc1-n1cnc(C(=O)NC(CN)c2cc(F)cc(Cl)c2)c1 (centres unmarked),ABL1 Q252H,inhibitor,radiometric,1 µM,91
COc1cc(Nc2cnc(C#N)c(O[C@H](C)CN(C)C)n2)ncc1-c1cnn(C)c1,ABL1,inhibitor,radiometric,10 µM,58
